From paper PMC2191014 (The Journal of Experimental Medicine, 1993)
Non-standard residues stand in square brackets, D forms with d. Residues, ends and D or L forms follow the SMILES beside them.

Columns and labels:
[1] = test system: NOD mice; assay: Mortality and hypersensitivity during chronic treatment, first experiment; type: in vivo, mouse (NOD); conditions: after 10-18 wk of treatment; 500 nmol chronic
Outline: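 Female NOD mice from 3 wk of age got 500 nmol test peptide in HBSS, i.p. and s.c. at multiple sites. Schedule: five times/week for 3 wk, five times/week for a further 3 wk, then twice weekly to 22-23 wk. Groups: 18 test-peptide, 12 nonblocking-peptide and 18 HBSS-only mice.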

[2] = Peptide-specific antibodies in mice of the Fig. 3 B experiment; type: in vivo, mouse (NOD); conditions: data not shown
Outline: (§1)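 ELISA on sera of individual chronically peptide-treated NOD mice at several time points. Wells were coated with 250 ng peptide in PBS at 4°C overnight and blocked with 2% BSA, 37°C, 30 min. Diluted sera ran 1 h at 37°C, then phosphatase-conjugated anti-mouse Ig, IgG or IgM (1:500) 2 h at 37°C. p-Nitrophenyl phosphate (1 mg/ml) ran 45 min, read at OD 405. Uncoated-well background was subtracted from duplicate means.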

[3] = test system: NOD mice; assay: Mortality and symptoms during chronic treatment, second experiment; type: in vivo, mouse (NOD)
Outline: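 Female NOD mice received 500 nmol test peptide in HBSS, i.p. and s.c., from 3 wk of age for 20 wk. Thereafter peptide was co-injected with ketotifen 3 mg/kg […] (13 mice). Controls were ketotifen only (15) and HBSS only (15).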

[4] = biological target: T1, Ad (Mus musculus, UniProt P01921+P04228); assay: Competition for antigen presentation of OVA 323-339 to hybridoma DO11.10; type: cell-based
T1 sequence (P01921 28-265): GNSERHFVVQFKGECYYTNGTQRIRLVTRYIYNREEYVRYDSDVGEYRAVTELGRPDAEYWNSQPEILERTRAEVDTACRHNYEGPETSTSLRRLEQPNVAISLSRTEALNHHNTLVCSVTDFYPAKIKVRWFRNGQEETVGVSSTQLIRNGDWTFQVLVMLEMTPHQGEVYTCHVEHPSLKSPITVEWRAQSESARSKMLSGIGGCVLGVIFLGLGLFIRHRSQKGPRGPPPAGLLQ
T1 sequence (P04228 24-256): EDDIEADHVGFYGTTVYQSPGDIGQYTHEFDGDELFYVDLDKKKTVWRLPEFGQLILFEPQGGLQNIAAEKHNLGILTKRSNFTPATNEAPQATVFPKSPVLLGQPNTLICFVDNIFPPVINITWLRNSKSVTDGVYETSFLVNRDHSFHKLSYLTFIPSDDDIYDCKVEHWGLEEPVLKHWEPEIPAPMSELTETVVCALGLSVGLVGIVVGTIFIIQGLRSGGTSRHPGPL
Outline: (§2)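 LK cells (2.5 × 10^4/well) served as APC. They were preincubated 24 h with antigenic peptide plus competitor peptide in RPMI 1640 with 10% FCS, then irradiated (2,000 rad) and washed. Hybridoma cells (5 × 10^4/well) were added for 24 h. Supernatant was transferred to 10^4 CTLL cells, and IL-2 was read as thymidine uptake over the last 4 h of the 24-h CTLL culture.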

[5] = Peptide-specific antibodies by ELISA in sera of chronically treated mice; type: in vivo, mouse (NOD); conditions: for peptide-specific IgG antibodies / peptide-specific IgM antibodies: ELISA, sera of chronically treated mice
Outline: as §1

[6] = test system: Ek; assay: Competition for antigen presentation of HEL 1-18 to hybridoma 2G7.1; type: cell-based, mouse; conditions: APC LK cells, 2 μM HEL 1-18, competitor up to 100 μM
Outline: as §2

[7] = test system: Ed; assay: Competition for antigen presentation of HEL 105-120 to hybridoma 1H11.3; type: cell-based, mouse; conditions: APC LK cells, 500 nM HEL 105-120, competitor up to 100 μM
Outline: as §2

[8] = test system: NOD mice, spontaneous autoimmune diabetes; assay: Prevention of spontaneous diabetes in female NOD mice, first experiment; type: in vivo, mouse (NOD)
Outline: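 Female NOD mice from an SPF in-house colony were dosed from 3 wk of age with 500 nmol peptide in HBSS, i.p. and s.c. at multiple sites. The schedule was five times weekly for 3 wk, five times weekly for 3 wk more, then twice weekly to 22-23 wk. Arms: test peptide (18 mice), nonbinding control peptide (12), HBSS (18). Monitoring began at 10 wk; blood glucose ≥200 mg/dl counted as diabetic.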

[9] = test system: NOD class II MHC molecule Ag7; assay: Competition for antigen presentation of HEL 8-29 to T cell hybridoma 2D12.1; type: cell-based, mouse (NOD); conditions: APC NOD splenocytes, 80 nM HEL 8-29, competitor up to 100 μM
Outline: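 NOD splenocytes (2.5 × 10^5/well) served as APC. They were held 24 h with antigenic peptide and competitor in RPMI 1640 + 10% FCS, then irradiated at 2,000 rad and washed before 5 × 10^4 hybridoma cells were added. After 24 h, supernatant went onto 10^4 CTLL cells. IL-2 was measured by thymidine incorporation during the final 4 h of the 24-h CTLL culture.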

[10] = test system: Ag7; assay: Screening: binding to Ag7; type: cell-based, mouse (NOD); conditions: screening of peptide panel
[11] = test system: Ag7-restricted T cell response; conditions: cited from earlier work

Compound	mortality (died/total) [1]	animals producing antibodies against the peptide [2]	mortality ([3]; P1 mixed with ketotifen (3 mg/kg) after 20 wk of treatment)	symptoms after adding ketotifen ([3]; P1 mixed with ketotifen (3 mg/kg) after first signs of postinjection fatigue (20 wk of treatment))	IC50 [4]	peptide-specific IgG antibodies [5]	peptide-specific IgM antibodies [5]	fraction of mice antibody negative ([5]; after 13 wk of treatment)	effect on antigen presentation by Ek [6]	effect on antigen presentation by Ad ([4]; APC LK cells, 1 μM OVA 323-339, hybridoma DO11.10, competitor up to 100 μM)	effect on antigen presentation by Ed [7]	plateau level of diabetic animals ([8]; by 22 wk of age, control groups (P2, 12 mice, or solvent))	effect on spontaneous diabetes (summary) ([8]; chronic administration from 3 wk of age on, female NOD mice)	effect on antigen presentation by Ag7 [9]	binding to Ag7 [10]	fraction of mice nonresponders ([5]; chronic treatment)	Ag7-restricted T cell response of NOD mice [11]
CC(C)[C@H](NC(=O)[C@@H](NC(=O)[C@H](Cc1ccc(O)cc1)NC(=O)[C@@H](NC(=O)[C@H](N)Cc1ccc(O)cc1)[C@@H](C)O)[C@@H](C)O)C(=O)N[C@@H](Cc1c[nH]cn1)C(=O)N[C@@H](C)C(=O)N[C@@H](C)C(=O)N[C@@H](Cc1c[nH]cn1)C(=O)N[C@@H](C)C(=O)N[C@@H](Cc1ccc(O)cc1)C(=O)N[C@H](C(=O)N[C@@H](Cc1ccc(O)cc1)C(=O)N[C@@H](C(=O)O)[C@H](C)O)[C@@H](C)O [P1, yTYTVHAAHAYTYt] (H-[dY]TYTVHAAHAYTY[dT]-OH)	6/18	3 of 13 animals	no mortality occurred	symptomless	~20 µM	IgG	no IgM	Approximately half	–	–	–	–	–	–	–	–	–
KMKMVHAAHAKMKM [P2]	1/12	–	–	–	–	no IgG	exclusively of IgM isotype	–	inhibited antigen presentation	inhibited antigen presentation	not that by As7 and Ea	60%	no effect on the disease	not that by As7	fails to bind	Approximately half	–
sheep insuline: sheep insulin used as antigen in NOD mice	–	–	–	–	–	–	–	–	–	–	–	–	–	–	–	–	strong
